Laboratory results as given in ChEMBL document CHEMBL3091448, “Identification of potent and selective cathepsin S inhibitors containing different central cyclic scaffolds” (J Med Chem, 2013).

Assays:
Homo sapiens = organism: Homo sapiens; assay: Selectivity ratio of IC50 for human cathepsin-K to IC50 for human cathepsin-S
Cathepsin K = target: T1, Cathepsin K (Homo sapiens, UniProt P43235); assay: Inhibition of human cathepsin-K using Z-Leu-Arg-AMC as substrate up to 20 mins by fluorescence assay
T1 sequence (P43235 whole entry): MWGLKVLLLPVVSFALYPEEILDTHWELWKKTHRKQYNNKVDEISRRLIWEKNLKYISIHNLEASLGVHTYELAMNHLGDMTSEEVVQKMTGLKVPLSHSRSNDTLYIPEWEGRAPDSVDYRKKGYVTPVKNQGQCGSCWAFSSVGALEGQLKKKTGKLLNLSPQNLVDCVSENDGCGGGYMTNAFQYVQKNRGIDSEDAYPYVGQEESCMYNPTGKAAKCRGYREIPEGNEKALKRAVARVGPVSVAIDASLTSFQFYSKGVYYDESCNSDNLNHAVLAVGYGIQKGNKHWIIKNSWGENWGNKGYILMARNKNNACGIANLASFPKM
Outline: (§1)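 Fluorogenic quenched-peptide cleavage assay. Enzymes at 1 nM in 100 mM potassium phosphate pH 6.5, 5 mM EDTA-Na, 0.001% Triton X-100 and 5 mM DTT. Enzyme was added to the compound dilutions, then 20 μM substrate started the reaction: Z-Val-Val-Arg-AMC, or Z-Leu-Arg-AMC for CatK. Fluorescence (ex 360/em 465 nm) was read over 20 min. IC50 is the mean of ≥2 independent experiments.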

A20 = assay: Inhibition of ovalbumin-induced antigen presentation in mouse A20 cells treated 1 hr before ovalbumin addition incubated for 16 hrs followed by co-cultured with DO10.10 T-cell hybridoma cells for 24 hrs assessed as IL-2 production by luminex single-bead analysis; type: functional, cell-based
Outline: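 A20 cells were seeded at 3 × 10⁵/mL and preincubated with compound for 1 h. Ovalbumin was then added (5 mg/mL final) for 16 h. Cells were washed three times with PBS, then DO10.10 T-cell hybridoma cells (2 × 10⁵/mL) were added. After 24 h, IL-2 was quantified by Luminex single-bead assay using two anti-IL-2 antibodies. IC50 is the mean of ≥2 independent experiments.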

Cathepsin B = Cathepsin B (Homo sapiens, UniProt P07858); assay: Inhibition of human cathepsin-B using Z-Val-Val-Arg-AMC as substrate up to 20 mins by fluorescence assay; outline: as §1
[1] = Effective permeability of the compound by PAMPA; type: ADME; settings: read-out: Peff
Procathepsin L = Procathepsin L (Homo sapiens, UniProt P07711); assay: Inhibition of human cathepsin-L using Z-Val-Val-Arg-AMC as substrate up to 20 mins by fluorescence assay; outline: as §1
[2] = Drug degradation in NMRI mouse plasma at 1000 ng/mL after 4 hrs; type: ADME, cell-free; settings: read-out: Drug degradation
Outline: (§2)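 Heparinized pooled NMRI mouse plasma was spiked with compound at 1000 ng/mL and incubated at 37 °C in an orbital shaker. Aliquots (n = 3 per time point) were taken at 2 min, 1 h and 4 h and analysed by LC−MS/MS.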

Cathepsin S [3] = target: Cathepsin S (Homo sapiens, UniProt P25774); assay: Inhibition of human cathepsin-S using Z-Val-Val-Arg-AMC as substrate up to 20 mins by fluorescence assay; outline: as §1
Cathepsin S [4] = target: Cathepsin S (Mus musculus, UniProt O70370); assay: Inhibition of mouse cathepsin-S using Z-Val-Val-Arg-AMC as substrate up to 20 mins by fluorescence assay; outline: as §1
[5] = Half life in C57Bl/6 mouse at 9 mg/kg, po; type: ADME, organism-based; parameters: dose 9 mg/kg, route oral; settings: in vivo
Outline: (§3)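 Male C57Bl/6 mice, 8 weeks old, 24−29 g. Dosing was by oral gavage at 9 mg/kg as an aqueous microsuspension in gelatin/NaCl (7.5%/0.62%), or by iv bolus at 2 mg/kg in aqueous NaCl/30% 1-methyl-2-pyrrolidone. Terminal blood (n = 2 per time point) was collected into EDTA tubes and spun at 4 °C to obtain plasma. Plasma levels were measured by LC−MS/MS after acetonitrile precipitation. Values are the mean of two experiments.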

[6] = Oral bioavailability in C57Bl/6 mouse at 9 mg/kg; type: ADME, organism-based; settings: in vivo; outline: as §3
[7] = Metabolic stability in NMRI mouse plasma assessed as compound remaining at 1000 ng/mL after 4 hrs; type: ADME, cell-free; settings: read-out: Stability; outline: as §2
[8] = Clearance in C57Bl/6 mouse at 2 mg/kg, iv and 9 mg/kg, po; type: ADME, organism-based; settings: in vivo; outline: as §3
Mus musculus [9] = assay: Dose normalized AUC in C57Bl/6 mouse at 2 mg/kg, iv; type: ADME, organism-based; parameters: dose 2 mg/kg, route intravenous; settings: in vivo; outline: as §3
Mus musculus [10] = assay: Dose normalized AUC in C57Bl/6 mouse at 9 mg/kg, po; type: ADME, organism-based; parameters: dose 9 mg/kg, route oral; settings: in vivo; outline: as §3
[11] = Half life in C57Bl/6 mouse at 2 mg/kg, iv; type: ADME, organism-based; parameters: dose 2 mg/kg, route intravenous; settings: in vivo; outline: as §3
[12] = Volume of distribution at steady state in C57Bl/6 mouse at 2 mg/kg, iv and 9 mg/kg, po; type: ADME, organism-based; settings: in vivo, read-out: Vdss; outline: as §3
Plasma = assay: Metabolic stability in human plasma assessed as compound remaining at 1000 ng/mL after 5 hrs; type: ADME, cell-free
Mus musculus [13] = assay: Reduction of ovalbumin-induced IL-2 production in po dosed DO10.11 transgenic BALB/c mouse administered 30 mins before ovalbumin challenge measured after 4 hrs by luminex single-bead analysis; type: functional
Outline: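 DO10.11 BALB/c mice carrying a transgenic ovalbumin-peptide TCR were dosed orally with compound, then challenged iv with 1.0 mg low-endotoxin ovalbumin. Plasma IL-2 was measured at 4 h by Luminex bead assay using two anti-IL-2 antibodies. Groups had n = 8, and reduction was expressed versus the ovalbumin challenge group (ANOVA with Dunnett test).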

Sequence of Cathepsin S (Homo sapiens, UniProt P25774) (P25774 whole entry): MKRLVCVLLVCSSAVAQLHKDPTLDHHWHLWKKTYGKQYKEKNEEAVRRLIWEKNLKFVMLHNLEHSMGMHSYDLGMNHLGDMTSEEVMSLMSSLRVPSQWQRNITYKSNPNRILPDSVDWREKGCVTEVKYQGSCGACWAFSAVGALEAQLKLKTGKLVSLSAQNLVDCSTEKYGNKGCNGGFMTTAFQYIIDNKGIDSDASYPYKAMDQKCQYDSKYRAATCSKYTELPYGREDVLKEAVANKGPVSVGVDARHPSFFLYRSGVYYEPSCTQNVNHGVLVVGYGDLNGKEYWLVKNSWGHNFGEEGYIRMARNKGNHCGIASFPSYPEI
Sequence of Procathepsin L (P07711 whole entry): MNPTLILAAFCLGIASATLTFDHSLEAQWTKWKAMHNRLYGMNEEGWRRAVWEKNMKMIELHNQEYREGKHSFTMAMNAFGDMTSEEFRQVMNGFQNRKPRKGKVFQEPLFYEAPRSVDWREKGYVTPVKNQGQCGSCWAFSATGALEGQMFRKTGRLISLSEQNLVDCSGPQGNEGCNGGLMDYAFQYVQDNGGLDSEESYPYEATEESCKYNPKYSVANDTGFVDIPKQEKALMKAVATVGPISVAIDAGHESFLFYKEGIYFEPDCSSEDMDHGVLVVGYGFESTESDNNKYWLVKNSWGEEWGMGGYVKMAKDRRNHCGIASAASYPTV
Sequence of Cathepsin S (Mus musculus, UniProt O70370) (O70370 whole entry): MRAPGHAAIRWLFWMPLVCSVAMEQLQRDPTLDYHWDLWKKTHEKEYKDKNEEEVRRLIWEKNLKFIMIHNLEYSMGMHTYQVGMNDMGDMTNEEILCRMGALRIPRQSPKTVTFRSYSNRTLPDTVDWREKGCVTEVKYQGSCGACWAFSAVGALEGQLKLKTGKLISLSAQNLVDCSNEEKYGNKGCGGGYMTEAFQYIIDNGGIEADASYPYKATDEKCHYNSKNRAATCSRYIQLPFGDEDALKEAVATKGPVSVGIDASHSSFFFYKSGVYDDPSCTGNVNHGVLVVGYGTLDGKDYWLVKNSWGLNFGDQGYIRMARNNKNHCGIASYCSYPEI

Structure (SMILES) | IC50 (Cathepsin K) | IC50 (A20) | IC50 (Cathepsin B) | IC50 (Procathepsin L) | IC50 (Cathepsin S [3]) | further results
N#CCNC(=O)[C@@H]1C[C@@H](S(=O)(=O)CC2CC2)C[C@H]1C(=O)N1CCOCC1 | > 25000 nM | 4510 nM |  |  |  | Ratio IC50 (Homo sapiens): > 100
CC1CCN(C(=O)[C@@H]2C[C@H](S(=O)(=O)c3ccccc3)C[C@H]2C(=O)NC2(C#N)CC2)CC1 | > 25000 nM | 2 nM | 700 nM | 1900 nM |  | Papp [1]: 4.6 ×10⁻⁶ cm/s
N#CC1(NC(=O)[C@@H]2C[C@@H](S(=O)(=O)c3ccccc3)C[C@H]2C(=O)N2CCOCC2)CC1 | 29700 nM | 12 nM | 8500 nM | 12200 nM |  | 
N#CC1(NC(=O)[C@@H]2C[C@@H](S(=O)(=O)c3ccccc3Cl)CN2C(=O)C2CCCCC2)CC1 | > 25000 nM | 2 nM |  | 8300 nM | 0.3 nM | metabolised at 4 h, 1000 ng/mL [2]: > 90%; IC50 (Cathepsin S [4]): 0.2 nM
N#CCNC(=O)[C@@H]1CC(F)(F)C[C@H]1C(=O)N1CCOCC1 | 855 nM | 925 nM |  |  | 830 nM | Ratio IC50 (Homo sapiens): 1
CN1CCN(C(=O)[C@@H]2C[C@H](S(=O)(=O)c3ccccc3)C[C@H]2C(=O)NC2(C#N)CC2)CC1 | > 25000 nM | 17 nM | 6400 nM | 4700 nM | 2 nM | 
N#CCNC(=O)[C@@H]1C[C@@H](S(=O)(=O)c2ccccc2Cl)C[C@H]1C(=O)N1CCOCC1 | > 25000 nM | 3 nM |  |  |  | Ratio IC50 (Homo sapiens): > 20000
N#CC1(NC(=O)[C@@H]2C[C@@H](S(=O)(=O)c3ccccc3)C[C@H]2C(=O)N2CCCCC2)CC1 | > 25000 nM | 5 nM | 3600 nM | 4200 nM |  | 
N#CCNC(=O)[C@@H]1C[C@@H](S(=O)(=O)c2ccccc2C(F)(F)F)C[C@H]1C(=O)N1CCOCC1 | > 25000 nM | 2 nM |  |  |  | Ratio IC50 (Homo sapiens): > 20000
COc1ccc(C(C#N)NC(=O)[C@@H]2CCCC[C@@H]2NC(=O)/C=C/c2ccccc2)cc1OC (some centres not stated) | 16 nM |  |  |  | 640 nM | 
N#CC1(NC(=O)[C@@H]2C[C@@H](S(=O)(=O)c3ccccc3)C[C@H]2C(=O)N2CC3CCC(C2)O3)CC1 | > 25000 nM | 16 nM | 13100 nM | 4100 nM | 1 nM | 
N#CCNC(=O)[C@@H]1CN(S(=O)(=O)c2ccccc2C(F)(F)F)C[C@H]1C(=O)N1CCOCC1 | > 25000 nM | 118 nM |  |  | 18 nM | Ratio IC50 (Homo sapiens): > 1000
N#CCNC(=O)[C@@H]1C[C@@H](S(=O)(=O)c2ccccc2)C[C@H]1C(=O)N1CCOCC1 | 15500 nM | 23 nM | 6200 nM | 11700 nM | 0.7 nM | Ratio IC50 (Homo sapiens): > 20000; half-life [5]: 54 min; bioavailability [6]: 18%; remaining at 4 h, 1000 ng/mL [7]: 99%; clearance [8]: 39 mL/min/kg; AUC/dose (Mus musculus [9]): 427 ng·h/mL; AUC/dose (Mus musculus [10]): 77 ng·h/mL; half-life [11]: 18 min; Vd [12]: 0.5 L/kg; Stability (Plasma): Stable; IC50 (Cathepsin S [4]): 1 nM
C[C@@H]1CN(C(=O)[C@@H]2C[C@H](S(=O)(=O)c3ccccc3)C[C@H]2C(=O)NC2(C#N)CC2)C[C@H](C)O1 | > 25000 nM | 1 nM | 3200 nM | 2700 nM |  | 
N#CC1(NC(=O)[C@@H]2C[C@@H](S(=O)(=O)c3ccccc3)C[C@H]2C(=O)N2CCCC2)CC1 | > 25000 nM | 29 nM | 7100 nM | 17000 nM | 2 nM | 
CC(=O)N1C[C@H](S(=O)(=O)c2ccccc2Cl)C[C@H]1C(=O)NC1(C#N)CC1 | > 25000 nM | 19 nM | 47600 nM | 29700 nM | 1 nM | half-life [5]: 30 min; bioavailability [6]: 53%; remaining at 4 h, 1000 ng/mL [7]: 72%; clearance [8]: 29 mL/min/kg; AUC/dose (Mus musculus [9]): 581 ng·h/mL; AUC/dose (Mus musculus [10]): 309 ng·h/mL; half-life [11]: 18 min; Vd [12]: 0.5 L/kg; Activity (Mus musculus [13]): Dose-dependent effect; ED50 (Mus musculus [13]): 5 mg/kg; Stability (Plasma): Stable; IC50 (Cathepsin S [4]): 2 nM
N#CCNC(=O)[C@@H]1CN(S(=O)(=O)c2ccccc2Cl)C[C@H]1C(=O)N1CCOCC1 | > 25000 nM | 208 nM |  |  | 12 nM | Ratio IC50 (Homo sapiens): > 1000
N#CC1(NC(=O)[C@@H]2C[C@@H](S(=O)(=O)c3ccccc3)C[C@H]2C(=O)N2CC3(COC3)C2)CC1 | > 25000 nM | 248 nM | 29700 nM | 22200 nM |  | 
N#CC1(NC(=O)[C@@H]2C[C@@H](S(=O)(=O)c3ccccc3)C[C@H]2C(=O)N2CCC(O)CC2)CC1 | > 25000 nM | 371 nM | 5700 nM | 4600 nM |  | Papp [1]: 0.2 ×10⁻⁶ cm/s
CN(C)C(=O)[C@@H]1C[C@H](S(=O)(=O)c2ccccc2)C[C@H]1C(=O)NC1(C#N)CC1 | > 25000 nM | 91 nM | 22900 nM | 24900 nM | 6 nM | 
N#CC1(NC(=O)[C@@H]2C[C@@H](S(=O)(=O)c3ccccc3)C[C@H]2C(=O)N2CCC2)CC1 | > 25000 nM | 44 nM | 39400 nM | 33600 nM | 10 nM | 
N#CCNC(=O)[C@@H]1CN(S(=O)(=O)c2ccccc2)C[C@H]1C(=O)N1CCOCC1 | > 25000 nM | 4240 nM |  |  | 271 nM | Ratio IC50 (Homo sapiens): > 90
N#CC1(NC(=O)[C@@H]2C[C@@H](S(=O)(=O)c3ccccc3)C[C@H]2C(=O)N2CCOCC2)CCC1 | > 25000 nM | 236 nM | > 25000 nM | > 25000 nM |  | 
N#CC1(NC(=O)[C@@H]2C[C@@H](S(=O)(=O)c3ccccc3)C[C@H]2C(=O)Nc2ccc(F)cc2)CC1 | > 25000 nM | 391 nM | > 25000 nM | > 25000 nM | 26 nM | 
N#CC1(NC(=O)[C@@H]2C[C@@H](S(=O)(=O)c3ccccc3)C[C@H]2C(=O)N2CCNCC2)CC1 | > 25000 nM | 1340 nM | 13300 nM | 2600 nM |  | 
N#CC1(NC(=O)[C@@H]2C[C@@H](S(=O)(=O)c3ccccc3)CN2C(=O)c2ccccc2)CC1 | > 25000 nM | 217 nM | > 25000 nM | > 25000 nM | 13 nM | IC50 (Cathepsin S [4]): 29 nM
N#CC1(NC(=O)[C@@H]2C[C@@H](S(=O)(=O)c3ccccc3)C[C@H]2C(=O)N2CCS(=O)(=O)CC2)CC1 | > 25000 nM | 816 nM | 38000 nM | 15800 nM | 4 nM | Papp [1]: 0.2 ×10⁻⁶ cm/s
CC(C)(C#N)NC(=O)[C@@H]1C[C@@H](S(=O)(=O)c2ccccc2)C[C@H]1C(=O)N1CCOCC1 | > 25000 nM | 43 nM | > 25000 nM | > 25000 nM | 3 nM | 
N#CC1(NC(=O)[C@@H]2C[C@@H](S(=O)(=O)c3ccccc3)C[C@H]2C(=O)N2CC(O)C2)CC1 | > 25000 nM | 572 nM | 63300 nM | 16200 nM | 7 nM | 
